Results on 21 compounds are retold here after ChEMBL document CHEMBL1143036, “Potential anti-inflammatory actions of the elmiric (lipoamino) acids” (2007).

Calls of active or inactive are those of the source. No cut-off for these calls is given here.

The test system of assay [1] is RAW264.7. Put plainly: Effect on iPGE2 level in LPS-induced mouse RAW264.7 cells at 1 uM by ELISA. The class given is functional. Summed up: (§1)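 RAW cells were seeded at 20,000/well and cultured 20 h at 37°C in 5% CO2, then washed and placed in serum-free RPMI. Compounds were added in DMSO at 1 or 10 uM final (N=3). LPS solution (1 ug/ml) was added 30 min later, with a further 2 h incubation. Centrifuged media were assayed by enzyme immunoassay for immunoreactive PGE and PGJ2 (pg/ml); the ratio is iPGJ/iPGE.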

Assay [2] concerns RAW264.7. Put plainly: Effect on iPGJ2 level in LPS-induced mouse RAW264.7 cells at 10 uM by ELISA. In kind it is functional. Summed up: as §1
For assay [3], the system named is RAW264.7. Put plainly: Effect on iPGJ2 level in LPS-induced mouse RAW264.7 cells at 1 uM by ELISA. The class given is functional. Summed up: as §1
A general note: An ELISA detects its analyte on a solid surface through an enzyme-linked reagent.

Assay [4] deals with RAW264.7. Put plainly: Ratio of iPGJ2 to iPGE in LPS-induced mouse RAW264.7 cells at 10 uM by ELISA. In kind it is functional. Summed up:
as §1

Assay [5] deals with RAW264.7. Put plainly: Ratio of iPGJ2 to iPGE in LPS-induced mouse RAW264.7 cells at 1 uM by ELISA. The class given is functional. Summed up:
as §1

Assay [6] relates to RAW264.7. Put plainly: Effect on iPGE2 level in LPS-induced mouse RAW264.7 cells at 10 uM by ELISA. In kind it is functional. Summed up:
as §1

The test system of assay [7] is RAW264.7. Put plainly: Antiproliferative activity against LPS-induced mouse RAW264.7 cells assessed as number of cells at 10 uM after 48 hrs. In kind it is functional. Summed up: (§2)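 RAW264.7 mouse macrophages were seeded at 500 cells/well and held 24 h at 37°C in 5% CO2. Compound was added (n=4 wells), then LPS solution (1 ug/ml) 1 h later, followed by 48 h incubation. Cell number was read as ATP luminescence (CellTiter-Glo), which is linear with cell count. Values are four-well means, […].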

Assay [8] deals with RAW264.7. Put plainly: Antiproliferative activity against LPS-induced mouse RAW264.7 cells assessed as number of cells at 0.1 uM after 48 hrs. In kind it is functional. Summed up: as §2
Assay [9] relates to RAW264.7. Put plainly: Antiproliferative activity against LPS-induced mouse RAW264.7 cells assessed as number of cells at 1 uM after 48 hrs. In kind it is functional. Summed up: as §2
Assay [10] relates to Mus musculus. Put plainly: Reduction of phorbol ester-induced ear edema in CD1 mouse assessed as ear thickness at 200 ug/ear. The class given is functional. Also on record: scale not given: the % may be the effect or the level left. Summed up: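 Male CD-1 mice (34–40 g), topically dosed at 200 ug/ear in 10 ul acetone on the ipsilateral ear, with acetone alone on the contralateral ear. Phorbol ester was the edema inducer. Ear thickness was read by digital micrometer and expressed as the ipsilateral minus contralateral difference in microns. N = 8; paired t-test against vehicle.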

For assay [11], the system named is Mus musculus. Put plainly: Reduction of phorbol ester-induced ear edema in CD1 mouse assessed as ear thickness. In kind it is functional, organism-based.

As for `CCCCCCCCCCCCCCCC(=O)N[C@H](C)C(=O)O`, the Activity in the assay on RAW264.7 [1] was 256 pg/mL; in the assay on RAW264.7 [2] it was 3079 pg/mL; with RAW264.7 [3], 281 pg/mL; in the assay with RAW264.7 [6] it was 319 pg/mL. Also, the Ratio is 9 in the assay with RAW264.7 [4] and 1 in the assay on RAW264.7 [5].

On to `CCCCC/C=C\C/C=C\CCCCCCCCCC(=O)N[C@@H](C)C(=O)O`, for which the Cell number with RAW264.7 [7] was found to be 605; in the assay with RAW264.7 [9], 4397. The Activity with RAW264.7 [8] is 3641.

Turning to `CCCCCCCCCCCCCCCC(=O)N[C@@H](C)C(=O)O`, the Activity in the assay with RAW264.7 [1] is 251 pg/mL; in the assay with RAW264.7 [3] it was 261 pg/mL; in the assay with RAW264.7 [8], 4541; in the assay with RAW264.7 [6] it was 232 pg/mL. For the same compound, the Cell number was 432 in the assay on RAW264.7 [7] and 4670 in the assay on RAW264.7 [9]. The Ratio with RAW264.7 [4] is 17; with RAW264.7 [5] it was 1.

For `CCCCC/C=C\C/C=C\CCCCCCCC(=O)NCC(=O)O` [LINOLEOYL GLYCINE], the Cell number in the assay with RAW264.7 [7] is 713; in the assay on RAW264.7 [9] it was 4595. In addition, in the assay on RAW264.7 [8], the Activity is recorded as 5979.

In the case of `CCCCC/C=C\C/C=C\C/C=C\C/C=C\CCCC(=O)N[C@@H](C)C(=O)O`, the Activity in the assay with RAW264.7 [1] is 241 pg/mL; with RAW264.7 [2], 41059 pg/mL; in the assay with RAW264.7 [3], 2345 pg/mL; in the assay with RAW264.7 [8], 4781; in the assay with RAW264.7 [6], 652 pg/mL. Further, the values for the Cell number in the assay with RAW264.7 [7] and with RAW264.7 [9] were 2110 and 4735, respectively. The values for the Ratio in the assay on RAW264.7 [4] and with RAW264.7 [5] were 62 and 9, respectively.

For the compound `CCCCC/C=C\C/C=C\CCCCCCCC(=O)N[C@@H](C)C(=O)O`, the Cell number in the assay on RAW264.7 [7] amounted to 621; in the assay with RAW264.7 [9] it was 4233. Also, the Activity in the assay with RAW264.7 [8] is reported as 3955.

Take `CCCCC/C=C\C/C=C\C/C=C\C/C=C\CCCC(=O)N[C@H](C)C(=O)O`: the Activity in the assay with RAW264.7 [1] came to 124 pg/mL; with RAW264.7 [2], 28224 pg/mL; in the assay with RAW264.7 [3], 1496 pg/mL; with RAW264.7 [6] it was 269 pg/mL. The Ratio is on record as 104 in the assay with RAW264.7 [4] and 12 with RAW264.7 [5].

Consider `CCCCC/C=C\C/C=C\C/C=C\C/C=C\CCCCCC(=O)N[C@@H](C)C(=O)O`, for which the Cell number in the assay with RAW264.7 [7] amounted to 618; in the assay with RAW264.7 [9], 4415. The Activity in the assay with RAW264.7 [8] turned out to be 4668.

For `CCCCCCCCCCCCCCCCCC(=O)NCC(=O)O`, the Activity in the assay with RAW264.7 [1] came to 121 pg/mL; in the assay on RAW264.7 [2] it was 159 pg/mL; in the assay on RAW264.7 [3], 201 pg/mL; in the assay with RAW264.7 [6], 126 pg/mL. In addition, the Ratio in the assay with RAW264.7 [4] and with RAW264.7 [5] was 1 each time.

`CCCCC/C=C\C/C=C\C/C=C\C/C=C\CCCC(=O)NCC(=O)O` [ARACHIDONOYL GLYCINE]: the Activity worked out at 273 pg/mL in the assay on RAW264.7 [1]; 97830 pg/mL with RAW264.7 [2]; 40407 pg/mL in the assay with RAW264.7 [3]; 5630 in the assay with RAW264.7 [8]; 40% in the assay with Mus musculus [10]; 425 pg/mL with RAW264.7 [6]. Also, the Cell number is reported as 591 in the assay with RAW264.7 [7] and 6156 with RAW264.7 [9]. Moreover, the Ratio in the assay on RAW264.7 [4] is recorded as 229; with RAW264.7 [5], 147.

As to `CCCCCCCC/C=C\CCCCCCCC(=O)NCC(=O)O` [OLEOYL GLYCINE], the Cell number with RAW264.7 [7] worked out at 425; with RAW264.7 [9], 5557. Further, the Activity with RAW264.7 [8] was 5172.

For the compound `COc1ccc2cc([C@H](C)C(=O)O)ccc2c1` [NAPROXEN], the Activity came to 70 pg/mL in the assay with RAW264.7 [2] and 75 pg/mL in the assay on RAW264.7 [6]. Besides, in the assay with RAW264.7 [4], the Ratio was 1.

On to `CCCCC/C=C\C/C=C\C/C=C\CCCCCCC(=O)NCC(=O)O`, for which the results for the Cell number in the assay with RAW264.7 [7] and with RAW264.7 [9] were 647 and 5563, respectively. Moreover, in the assay on RAW264.7 [8], the Activity was determined as 5486.

Consider `CCCCC/C=C\C/C=C\C/C=C\C/C=C\CCCCCC(=O)NCC(=O)O`, for which the Cell number was determined as 3574 in the assay on RAW264.7 [7] and 5310 in the assay with RAW264.7 [9]. Besides, the Activity in the assay on RAW264.7 [8] worked out at 5131.

For `CCCCC/C=C\C/C=C\CCCCCCCCCC(=O)NCC(=O)O`, the Cell number came out at 609 in the assay on RAW264.7 [7] and 5738 in the assay with RAW264.7 [9]. In the assay with RAW264.7 [8], the Activity came to 2945.

Regarding `CCCCC/C=C\C/C=C\C/C=C\CCCCCCC(=O)N[C@@H](C)C(=O)O`, the Cell number in the assay with RAW264.7 [7] is 637; with RAW264.7 [9], 4680. Besides, in the assay with RAW264.7 [8], the Activity is 4326.

On to `CCCCC/C=C\C/C=C\C/C=C\CCCCC(=O)N[C@@H](C)C(=O)O`, for which the Cell number is listed as 2696 with RAW264.7 [7] and 4557 in the assay on RAW264.7 [9]. Moreover, the Activity with RAW264.7 [8] is 4247.

On to `CCCCC/C=C\C/C=C\C/C=C\CCCCC(=O)NCC(=O)O`, for which the Activity in the assay on RAW264.7 [1] turned out to be 127 pg/mL; in the assay on RAW264.7 [2], 80205 pg/mL; with RAW264.7 [3], 5040 pg/mL; in the assay with RAW264.7 [8], 5435; with RAW264.7 [6], 289 pg/mL. The values for the Cell number with RAW264.7 [7] and in the assay with RAW264.7 [9] were 6602 and 5700, respectively. The results for the Ratio in the assay with RAW264.7 [4] and with RAW264.7 [5] were 277 and 39, respectively.

For the compound `CCCCCCCCCCCCCCCC(=O)NCC(=O)O` [PALMITOYL GLYCINE], the Activity with RAW264.7 [1] turned out to be 103 pg/mL; in the assay with RAW264.7 [2], 401 pg/mL; with RAW264.7 [3], 219 pg/mL; in the assay on RAW264.7 [8], 5120; with RAW264.7 [6], 128 pg/mL. The Cell number in the assay with RAW264.7 [7] came out at 5108; with RAW264.7 [9], 5524. Also, the figures for the Ratio in the assay with RAW264.7 [4] and with RAW264.7 [5] were 3 and 2, respectively.

For `O=C1CCN(c2ccccc2)N1`, in the assay with Mus musculus [11], the outcome was inactive.

For `CCCCCCCC/C=C\CCCCCCCC(=O)N[C@@H](C)C(=O)O`, the Cell number in the assay with RAW264.7 [7] is given as 422; with RAW264.7 [9], 4533. For the same compound, the Activity with RAW264.7 [8] was determined as 3637.
